In ChEMBL document CHEMBL4513216, “Probing the Open Global Health Chemical Diversity Library for Multistage-Active Starting Points for Next-Generation Antimalarials” (ACS Infect Dis, 2020) one finds cytotoxicity data, which are given here for 39 compounds.

Each structure is given as a SMILES string.

The nature of the series: Toxicity liver stage against HepG2, at 10uM. Also on record: test concentration 10 uM, cell line HepG2-A16-CD81EGFP. To be noted: human, HepG2-A16-CD81EGFP cells; read-out: INHIBITION
The format is cell-based. An outline of the steps: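 Uninfected HepG2-A16-CD81EGFP cells, 3 × 10^3 per well, 1536-well, plated on prespotted compound at 10 μM final, parasite-free screening media added to match infected plates; puromycin 10 μM positive, DMSO 0.5% negative; run in parallel with 48 h PbLuc assay at 37 °C, 5% CO2; viability by CellTiter-Glo luminescence, normalized to controls.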
In the case of `NC(=O)N1CCCC(C(=O)NCCOc2ccc3c(c2)OCO3)C1` (centres undefined), the cytotoxicity at 10 µM was -102%.

Turning to `CCN1CC2(CCN(C(=O)C(C)Oc3cccc(Cl)c3)CC2)OC1=O` (centres undefined), the cytotoxicity at 10 µM was -4.68%.

As for `Cc1noc(C)c1CNCc1ccccc1N(C)C1CCN(C)CC1`, the cytotoxicity at 10 µM worked out at 4.69%.

Consider `CSc1ccc(CN2CCn3nc(CNC(C)=O)cc3C2)cc1`, for which the cytotoxicity at 10 µM worked out at 17.4%.

As for `c1ccc(-c2nnc([C@H]3CCN(C4CCOCC4)C3)o2)cc1`, the cytotoxicity at 10 µM was -1.05%.

Regarding `CN(C)C(=O)CN1C(=O)CCC12CCN(Cc1ccc(F)cc1)CC2`, the cytotoxicity at 10 µM worked out at 7.8%.

Take `O=C(NCC(O)c1ccc(F)cc1F)c1ccccc1F` (centres undefined): the cytotoxicity at 10 µM worked out at 13.9%.

As to `O=C(Nc1ccccc1-c1cccs1)N1CCN(CC(F)F)CC1`, the cytotoxicity at 10 µM was -2.11%.

As for `COc1c(CNCCc2c[nH]c3ccccc23)c(C(C)C)nn1C`, the cytotoxicity at 10 µM came out at 3.41%.

In the case of `CCc1nc(CN(C)CC2CCN(CCO)CC2)no1`, the cytotoxicity at 10 µM was -9.68%.

Take `CC[C@@H](NC(C)=O)C(=O)NCc1cccnc1Oc1ccccc1OC`: the cytotoxicity at 10 µM is -3.06%.

Turning to `O=C(CCc1ccccn1)N1CCc2cc(Cl)cc(Cl)c2C1`, the cytotoxicity at 10 µM is -40.9%.

For `O=C(O)C1(Cc2cc(-c3ccccc3F)no2)CCOCC1`, the cytotoxicity at 10 µM was -9.41%.

For `CCOC(=O)C1CN(S(C)(=O)=O)Cc2ncn(CC)c21` (centres undefined), the cytotoxicity at 10 µM worked out at 6.74%.

For `O=C(c1ccsc1)N1CC(C(=O)N2CCOCC2)C2(CCOCC2)C1` (centres undefined), the cytotoxicity at 10 µM is -1.1%.

For the compound `COc1ccc2c(C)c(C(=O)NCC3CN(S(C)(=O)=O)CCO3)oc2c1` (centres undefined), the cytotoxicity at 10 µM was found to be 9.52%.

In the case of `O=C(c1cn(CC(=O)N2CCCCCC2)c2ccccc12)C1CC1`, the cytotoxicity at 10 µM is 13.6%.

Turning to `CNC(=O)c1ccc(C(=O)N2CCC(Nc3cccnn3)CC2)cn1`, the cytotoxicity at 10 µM is -19.4%.

On to `CC(C)n1nc(O)c2c1NC(=O)CSC2c1cnn(C)c1` (centres undefined), for which the cytotoxicity at 10 µM was -5.28%.

On to `O=c1[nH]c(-c2ccncc2)ncc1-c1ccnc(NC2CC2)n1`, for which the cytotoxicity at 10 µM is -11.7%.

As for `Cc1cc(Br)c(O)c(-c2nc(N3CCOCC3)sc2C)c1`, the cytotoxicity at 10 µM was determined as 74.4%.

With `O=C(CCCc1nc(C2CC2)no1)N1CCCC(c2ccn[nH]2)C1` (centres undefined), the cytotoxicity at 10 µM stood at 12%.

For `OC1(CN2CCC(Cc3ncccn3)CC2)CCCCC1`, the cytotoxicity at 10 µM amounted to 7.69%.

On to `CN(C)CC(=O)N1CCCCC1c1nc(N)ncc1-c1ccccc1` (centres undefined), for which the cytotoxicity at 10 µM is -0.155%.

For `CN(C(=O)c1ccccn1)c1nc2c(s1)CCc1c-2cnn1C`, the cytotoxicity at 10 µM is 11.7%.

For the compound `COCCN1CCN(Cc2ccc(Cl)cc2)[C@H]2CS(=O)(=O)C[C@H]21`, the cytotoxicity at 10 µM is -4.01%.

Turning to `CNC(=O)C1(c2cnccn2)CCCN1C(=O)c1ccccn1` (centres undefined), the cytotoxicity at 10 µM was 10.1%.

In the case of `Cc1cc(NC(=O)N(CC2CCOC2)C2CC2)no1` (centres undefined), the cytotoxicity at 10 µM was -0.457%.

`Cc1cc(C(=O)N2CCN(c3ccncc3Cl)CC2)n(C)n1`: the cytotoxicity at 10 µM was -9.1%.

For the compound `O=C(CC1CC1)N[C@@H]1CN(Cc2ccco2)C[C@@H]2CCCO[C@@H]21`, the cytotoxicity at 10 µM is -1.63%.

For the compound `Cc1ccc(S(=O)(=O)Nc2c(C)nc(N3CCCC3)nc2C)cc1`, the cytotoxicity at 10 µM is -0.243%.

Take `Cn1ncc2c(N3CCCC4(CCNC4)C3)nc(C(C)(C)C)nc21` (centres undefined): the cytotoxicity at 10 µM was -45.8%.

With `FC(F)(F)C1CCc2nnc(CNCc3ccsc3)n2C1` (centres undefined), the cytotoxicity at 10 µM is 0.847%.

In the case of `c1csc(CN2Cc3nccn3CC(Cn3cncn3)C2)c1` (centres undefined), the cytotoxicity at 10 µM was -136%.

For `COc1cncc(N2CCN(Cc3cccn3C)CC2)n1`, the cytotoxicity at 10 µM stood at 6.09%.

As for `O=C(c1cc2c(s1)CCOC2)N1CCCCC1Cn1cccn1` (centres undefined), the cytotoxicity at 10 µM is -6.52%.

With `O=C(NC[C@H]1OC[C@@H](NCc2ccccn2)[C@@H]1O)c1ccncc1`, the cytotoxicity at 10 µM was -9.77%.

Turning to `O=C1CC(NS(=O)(=O)c2ccc(F)c(Cl)c2)CN1` (centres undefined), the cytotoxicity at 10 µM was 6.32%.

As to `CC(C)CC(CCO)CNC(=O)N1CCOC2(CCCC2)C1` (centres undefined), the cytotoxicity at 10 µM worked out at 6.37%.
